Source: ChEMBL document CHEMBL1153852, “Steroidal lactones as inhibitors of 17beta-hydroxysteroid dehydrogenase type 5: chemical synthesis, enzyme inhibitory activity, and assessment of estrogenic and androgenic activities” (Eur J Med Chem, 2009)
Activity calls are given as the source filed them. The rule behind the calls is not given here.

What was measured:
[1] = biological target: T1, 17-beta-hydroxysteroid dehydrogenase type 2 (Homo sapiens) (UniProt P37059); test: Inhibition of human 17beta-HSD2 expressed in HEK293 cells assessed as enzyme-mediated transformation of [14C]-testosterone in to [14C]-4-androstene-3,17-dione at 1 uM; type: cell-based
T1 sequence (whole entry): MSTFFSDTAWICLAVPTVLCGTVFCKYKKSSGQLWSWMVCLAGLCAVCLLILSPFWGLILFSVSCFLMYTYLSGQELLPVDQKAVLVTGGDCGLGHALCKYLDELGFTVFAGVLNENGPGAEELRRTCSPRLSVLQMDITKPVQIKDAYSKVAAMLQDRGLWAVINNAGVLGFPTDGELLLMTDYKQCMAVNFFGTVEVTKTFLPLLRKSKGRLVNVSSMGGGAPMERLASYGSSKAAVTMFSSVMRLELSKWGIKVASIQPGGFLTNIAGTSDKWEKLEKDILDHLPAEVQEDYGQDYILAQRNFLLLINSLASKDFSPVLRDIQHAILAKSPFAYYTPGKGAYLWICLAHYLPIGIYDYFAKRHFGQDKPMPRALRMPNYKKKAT

[2] = biological target: T2, Glucocorticoid receptor (Rattus norvegicus) (UniProt P06536); test: Binding affinity to rat liver glucocorticoid receptor at 0.1 uM
T2 sequence (whole entry): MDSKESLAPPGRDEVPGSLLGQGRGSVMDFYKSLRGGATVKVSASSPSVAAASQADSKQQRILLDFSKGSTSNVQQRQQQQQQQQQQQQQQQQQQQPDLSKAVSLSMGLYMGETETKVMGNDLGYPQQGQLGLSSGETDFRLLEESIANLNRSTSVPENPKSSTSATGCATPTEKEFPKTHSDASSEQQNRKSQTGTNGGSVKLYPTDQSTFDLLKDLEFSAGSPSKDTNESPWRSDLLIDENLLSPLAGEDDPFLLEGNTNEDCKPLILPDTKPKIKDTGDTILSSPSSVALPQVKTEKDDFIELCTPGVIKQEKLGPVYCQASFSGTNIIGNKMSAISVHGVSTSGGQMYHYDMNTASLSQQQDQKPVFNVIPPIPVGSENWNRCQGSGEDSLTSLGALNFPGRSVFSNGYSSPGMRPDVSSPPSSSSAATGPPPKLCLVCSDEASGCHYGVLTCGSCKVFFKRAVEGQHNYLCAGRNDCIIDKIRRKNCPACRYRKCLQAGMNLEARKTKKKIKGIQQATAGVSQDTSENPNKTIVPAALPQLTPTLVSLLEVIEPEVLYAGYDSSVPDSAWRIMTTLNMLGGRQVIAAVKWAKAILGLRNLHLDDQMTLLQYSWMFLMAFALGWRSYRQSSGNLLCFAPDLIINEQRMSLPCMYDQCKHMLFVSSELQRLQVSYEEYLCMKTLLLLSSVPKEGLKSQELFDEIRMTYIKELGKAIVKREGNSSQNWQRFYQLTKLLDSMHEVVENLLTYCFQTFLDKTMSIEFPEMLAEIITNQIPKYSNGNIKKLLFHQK
In short: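 Rat liver glucocorticoid receptor competitive binding, reported as % binding. Bound and free steroid are separated by dextran-coated charcoal adsorption instead of protamine sulfate precipitation.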

[3] = biological target: T3, Androgen receptor (Rattus norvegicus) (UniProt P15207); test: Binding affinity to rat ventral prostate androgen receptor at 0.1 uM; type: tissue-based; conditions: Prostate gland
T3 sequence (whole entry): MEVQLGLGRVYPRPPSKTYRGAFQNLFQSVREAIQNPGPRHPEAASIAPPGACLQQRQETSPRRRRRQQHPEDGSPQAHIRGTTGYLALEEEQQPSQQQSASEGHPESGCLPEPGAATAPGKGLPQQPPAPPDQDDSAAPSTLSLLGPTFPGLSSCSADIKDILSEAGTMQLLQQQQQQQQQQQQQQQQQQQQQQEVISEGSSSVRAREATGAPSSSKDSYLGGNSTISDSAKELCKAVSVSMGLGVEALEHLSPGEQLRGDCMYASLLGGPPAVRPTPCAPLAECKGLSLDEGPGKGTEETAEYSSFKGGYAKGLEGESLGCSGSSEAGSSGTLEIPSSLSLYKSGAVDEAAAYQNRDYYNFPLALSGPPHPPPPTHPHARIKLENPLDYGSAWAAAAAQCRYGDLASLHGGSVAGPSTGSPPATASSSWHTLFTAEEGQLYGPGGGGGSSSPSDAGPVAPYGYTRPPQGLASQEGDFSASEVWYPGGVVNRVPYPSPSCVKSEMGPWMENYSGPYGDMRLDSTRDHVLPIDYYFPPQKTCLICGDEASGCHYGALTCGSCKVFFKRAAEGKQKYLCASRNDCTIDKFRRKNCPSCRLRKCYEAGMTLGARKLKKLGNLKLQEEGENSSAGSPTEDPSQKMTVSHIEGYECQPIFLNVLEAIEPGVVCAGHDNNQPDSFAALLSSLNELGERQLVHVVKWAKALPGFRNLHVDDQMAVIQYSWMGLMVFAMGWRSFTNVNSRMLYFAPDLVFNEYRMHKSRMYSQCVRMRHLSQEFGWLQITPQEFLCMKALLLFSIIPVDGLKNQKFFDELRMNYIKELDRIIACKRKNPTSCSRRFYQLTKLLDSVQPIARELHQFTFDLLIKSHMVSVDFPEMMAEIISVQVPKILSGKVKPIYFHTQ

[4] = biological target: T4, 17-beta-hydroxysteroid dehydrogenase type 3 (Homo sapiens) (UniProt P37058); test: Inhibition of human 17beta-HSD3 expressed in HEK293 cells assessed as enzyme-mediated transformation of [14C]-4-androstene-3,17-dione in to [14C]-testosterone at 0.1 uM; type: cell-based
T4 sequence (whole entry): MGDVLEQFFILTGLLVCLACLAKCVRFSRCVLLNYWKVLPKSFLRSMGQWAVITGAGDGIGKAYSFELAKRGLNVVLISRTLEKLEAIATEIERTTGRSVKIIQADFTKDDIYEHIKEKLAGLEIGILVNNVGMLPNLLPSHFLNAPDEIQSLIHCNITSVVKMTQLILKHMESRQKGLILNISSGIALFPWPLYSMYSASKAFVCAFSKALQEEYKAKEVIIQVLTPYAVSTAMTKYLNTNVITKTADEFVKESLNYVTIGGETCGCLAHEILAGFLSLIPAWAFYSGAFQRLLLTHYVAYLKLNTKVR

| SMILES | Activity [1] | Activity [2] [%] | Activity [3] [%] | inhibition [4] [%] |
| --- | --- | --- | --- | --- |
| CC1(C)CC[C@@]2(CC[C@H]3[C@@H]4CCc5cc(O)ccc5[C@H]4CC[C@@]32C)OC1=O | inactive | 0 | 0 | – |
| CC1(C)CC[C@@]2(CC[C@H]3[C@@H]4CCc5ccccc5[C@H]4CC[C@@]32C)OC1=O | – | – | – | 25 |
